Results reported in ChEMBL document CHEMBL1153140, “Piperidyl amides as novel, potent and orally active mGlu5 receptor antagonists with anxiolytic-like activity” (Bioorg Med Chem Lett, 2010).
In brackets after ≈: the same amount, converted by molar mass. Each block holds one molecule with its values, some of them ahead of it. Activity calls are given as the source filed them. The rule behind the calls is not given here.

Assays:
[1] = target: T1, Metabotropic glutamate receptor 5 (Homo sapiens, UniProt P41594); assay: Antagonist activity at human mGluR5 assessed as inhibition of glutamate-induced elevation of intracellular calcium concentration; assay type: functional, cell-based
T1 sequence (P41594 whole entry): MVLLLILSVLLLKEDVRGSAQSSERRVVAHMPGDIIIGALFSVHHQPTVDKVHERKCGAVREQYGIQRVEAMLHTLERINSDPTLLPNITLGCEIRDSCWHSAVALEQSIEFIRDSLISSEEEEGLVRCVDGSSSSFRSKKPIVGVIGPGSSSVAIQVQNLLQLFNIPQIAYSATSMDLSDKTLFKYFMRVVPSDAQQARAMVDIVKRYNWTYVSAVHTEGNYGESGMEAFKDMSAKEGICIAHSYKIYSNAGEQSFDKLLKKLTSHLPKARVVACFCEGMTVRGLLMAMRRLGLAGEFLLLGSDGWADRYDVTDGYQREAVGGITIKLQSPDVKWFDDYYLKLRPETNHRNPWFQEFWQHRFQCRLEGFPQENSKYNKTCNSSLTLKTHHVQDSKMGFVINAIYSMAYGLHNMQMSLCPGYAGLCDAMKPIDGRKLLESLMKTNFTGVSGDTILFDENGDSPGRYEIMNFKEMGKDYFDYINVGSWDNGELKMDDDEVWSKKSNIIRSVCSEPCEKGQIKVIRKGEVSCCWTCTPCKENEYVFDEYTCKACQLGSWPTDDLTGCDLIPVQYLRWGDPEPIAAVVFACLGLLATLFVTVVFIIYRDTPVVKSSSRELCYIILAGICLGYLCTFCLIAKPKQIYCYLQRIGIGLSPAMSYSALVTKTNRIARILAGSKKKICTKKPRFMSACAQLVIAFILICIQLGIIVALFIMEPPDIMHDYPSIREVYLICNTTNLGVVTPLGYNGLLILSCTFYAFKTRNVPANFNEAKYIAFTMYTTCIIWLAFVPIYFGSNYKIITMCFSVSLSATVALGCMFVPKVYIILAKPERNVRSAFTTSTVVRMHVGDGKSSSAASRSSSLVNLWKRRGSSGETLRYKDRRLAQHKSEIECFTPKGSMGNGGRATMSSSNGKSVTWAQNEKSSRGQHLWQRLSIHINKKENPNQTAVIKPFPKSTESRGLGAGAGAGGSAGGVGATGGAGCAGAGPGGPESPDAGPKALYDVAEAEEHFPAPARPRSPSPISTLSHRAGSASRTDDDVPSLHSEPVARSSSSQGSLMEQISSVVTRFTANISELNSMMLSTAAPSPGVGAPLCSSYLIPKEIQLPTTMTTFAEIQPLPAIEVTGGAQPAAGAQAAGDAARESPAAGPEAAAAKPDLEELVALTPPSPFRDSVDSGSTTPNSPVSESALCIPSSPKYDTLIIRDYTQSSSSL

[2] = Intrinsic clearance in rat liver microsomes; assay type: ADME, Microsome
[3] = Aqueous solubility at pH 6.8; assay type: physicochemical
How it was run: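 Solubility measured at pH 6.8 by a dissolution template potentiometric titration approach, expressed in mg/L.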

[4] = Intrinsic clearance in human liver microsomes; assay type: ADME, Microsome
[5] = target: T1, Metabotropic glutamate receptor 5; assay: Antagonist activity at human mGluR5 assessed as inhibition of quisqualate-induced intracellular inositol phosphate accumulation; assay type: functional, cell-based
[6] = Volume of distribution at steady state in Sprague-Dawley rat at 10 umol/kg, iv; assay type: ADME, organism-based; settings: in vivo, read-out: Vdss
How it was run: (§1)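 Single iv bolus of 10 µmol/kg in Sprague-Dawley rats, n = 3 per group. Plasma concentration-time profile analysed for AUC, clearance, first and second elimination half-lives, MRT and Vss. Brain/plasma AUC ratio also determined.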

[7] = Mean retention time in Sprague-Dawley rat at 10 umol/kg, iv; assay type: ADME, organism-based; settings: in vivo; how it was run: as §1
Rattus norvegicus [8] = assay: Anxiolytic-like activity in water-deprived rat assessed as increase in electrical shock-stimulated lick at 3 mg/kg, po administered 1 hr before test by Vogel conflict test; assay type: functional, organism-based; parameters: dose 3 mg/kg
Glutamate NMDA receptor = assay: Displacement of radioligand from glutamate and glycine binding site of NMDA receptor in rat brain membrane; assay type: cell membranes
How it was run: (§2)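 Radioligand displacement in rat brain membranes: AMPA (glutamate site), kainate (glutamate site) and NMDA (glutamate and glycine sites).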

[9] = Tmax in Sprague-Dawley rat at 30 umol/kg, po; assay type: ADME, organism-based; settings: in vivo
How it was run: (§3)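 Sprague-Dawley rats (n = 3/group) dosed orally once at 30 µmol/kg. Plasma Cmax, Tmax and AUC determined.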

[10] = Oral bioavailability in Sprague-Dawley rat at 30 umol/kg; assay type: ADME, organism-based; settings: in vivo; how it was run: as §3
[11] = Displacement of radioligand from glutamate binding site of kinate receptor in rat brain membrane; assay type: cell membranes; how it was run: as §2
Brain = assay: Drug level in rat brain at 2 mg/kg; assay type: ADME, organism-based; parameters: dose 2 mg/kg; settings: in vivo
How it was run: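 In a fear-potentiated startle run at 0.08–30 mg/kg po, rats were sacrificed immediately after testing. Brains were removed and drug concentration measured by HPLC, reported as mean ± SEM per dose group.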

[12] = target: T1, Metabotropic glutamate receptor 5; assay: Displacement of [3H]ABP688 from human recombinant mGluR5 expressed in CHO cells; assay type: cell-based
[13] = Second elimination Half life in Sprague-Dawley rat at 10 umol/kg, iv; assay type: ADME, organism-based; settings: in vivo, read-out: beta t1/2 (converted); how it was run: as §1
Mus musculus = assay: Anxiolytic-like activity in mouse assessed as reduction of stress-induced hyperthermia at 3 to 10 mg/kg, po; assay type: functional, organism-based
[14] = target: Metabotropic glutamate receptor 5 (Rattus norvegicus, UniProt P31424); assay: Displacement of [3H]ABP688 from mGluR5 in rat brain cortex; assay type: tissue-based
Metabotropic glutamate receptor 5 (Rattus norvegicus, UniProt P31424), sequence (P31424 whole entry): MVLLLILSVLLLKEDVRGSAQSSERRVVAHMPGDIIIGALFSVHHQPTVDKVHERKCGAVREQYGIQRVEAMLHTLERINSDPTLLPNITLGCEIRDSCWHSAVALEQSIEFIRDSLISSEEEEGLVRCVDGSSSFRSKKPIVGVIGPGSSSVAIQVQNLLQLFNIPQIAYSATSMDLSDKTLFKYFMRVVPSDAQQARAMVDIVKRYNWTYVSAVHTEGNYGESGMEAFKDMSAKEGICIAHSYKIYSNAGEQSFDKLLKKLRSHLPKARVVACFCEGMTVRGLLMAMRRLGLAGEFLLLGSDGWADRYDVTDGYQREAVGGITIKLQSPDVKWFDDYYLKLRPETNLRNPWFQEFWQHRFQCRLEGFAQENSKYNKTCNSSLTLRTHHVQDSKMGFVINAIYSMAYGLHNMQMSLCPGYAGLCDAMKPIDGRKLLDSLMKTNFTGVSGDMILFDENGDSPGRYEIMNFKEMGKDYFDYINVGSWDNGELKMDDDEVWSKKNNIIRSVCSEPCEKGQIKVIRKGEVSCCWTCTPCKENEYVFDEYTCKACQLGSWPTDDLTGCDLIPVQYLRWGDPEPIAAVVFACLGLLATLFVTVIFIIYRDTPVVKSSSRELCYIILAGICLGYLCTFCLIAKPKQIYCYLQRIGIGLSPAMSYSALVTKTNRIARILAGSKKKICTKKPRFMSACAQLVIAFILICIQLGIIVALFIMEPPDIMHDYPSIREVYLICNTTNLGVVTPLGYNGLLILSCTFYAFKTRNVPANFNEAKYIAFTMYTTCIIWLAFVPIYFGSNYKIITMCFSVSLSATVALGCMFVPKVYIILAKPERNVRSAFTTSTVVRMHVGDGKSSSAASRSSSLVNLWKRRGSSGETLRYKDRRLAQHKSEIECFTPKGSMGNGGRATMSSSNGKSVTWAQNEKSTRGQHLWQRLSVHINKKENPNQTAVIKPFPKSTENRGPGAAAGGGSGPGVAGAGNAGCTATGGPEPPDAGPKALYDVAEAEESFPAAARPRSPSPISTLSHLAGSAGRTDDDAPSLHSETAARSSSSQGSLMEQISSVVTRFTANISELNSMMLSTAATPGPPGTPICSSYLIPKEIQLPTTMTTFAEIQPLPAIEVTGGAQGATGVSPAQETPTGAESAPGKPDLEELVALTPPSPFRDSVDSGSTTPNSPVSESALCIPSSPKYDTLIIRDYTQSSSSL

[15] = Ratio of drug level in brain to plasma in Sprague-Dawley rat at 10 umol/kg, iv; assay type: ADME
How it was run: (§4)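 Single-dose pharmacokinetic study in Sprague-Dawley rats, n = 3 per group, given one oral or one iv bolus dose. Drug concentrations were followed over time in plasma and brain. The ratio is the brain AUC divided by the plasma AUC.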

[16] = target: Metabotropic glutamate receptor 7 (Homo sapiens, UniProt Q14831); assay: Inhibition of human mGluR7
Rattus norvegicus [17] = assay: Anxiolytic-like activity in water-deprived rat assessed as increase in electrical shock-stimulated lick at 10 to 30 mg/kg, po administered 1 hr before test by Vogel conflict test; assay type: functional, organism-based
[18] = AUC in Sprague-Dawley rat at 30 umol/kg, po; assay type: ADME, organism-based; settings: plasma; how it was run: as §3
[19] = target: Metabotropic glutamate receptor 1 (Homo sapiens, UniProt Q13255); assay: Inhibition of human mGluR1
Metabotropic glutamate receptor 1, sequence (Q13255 whole entry): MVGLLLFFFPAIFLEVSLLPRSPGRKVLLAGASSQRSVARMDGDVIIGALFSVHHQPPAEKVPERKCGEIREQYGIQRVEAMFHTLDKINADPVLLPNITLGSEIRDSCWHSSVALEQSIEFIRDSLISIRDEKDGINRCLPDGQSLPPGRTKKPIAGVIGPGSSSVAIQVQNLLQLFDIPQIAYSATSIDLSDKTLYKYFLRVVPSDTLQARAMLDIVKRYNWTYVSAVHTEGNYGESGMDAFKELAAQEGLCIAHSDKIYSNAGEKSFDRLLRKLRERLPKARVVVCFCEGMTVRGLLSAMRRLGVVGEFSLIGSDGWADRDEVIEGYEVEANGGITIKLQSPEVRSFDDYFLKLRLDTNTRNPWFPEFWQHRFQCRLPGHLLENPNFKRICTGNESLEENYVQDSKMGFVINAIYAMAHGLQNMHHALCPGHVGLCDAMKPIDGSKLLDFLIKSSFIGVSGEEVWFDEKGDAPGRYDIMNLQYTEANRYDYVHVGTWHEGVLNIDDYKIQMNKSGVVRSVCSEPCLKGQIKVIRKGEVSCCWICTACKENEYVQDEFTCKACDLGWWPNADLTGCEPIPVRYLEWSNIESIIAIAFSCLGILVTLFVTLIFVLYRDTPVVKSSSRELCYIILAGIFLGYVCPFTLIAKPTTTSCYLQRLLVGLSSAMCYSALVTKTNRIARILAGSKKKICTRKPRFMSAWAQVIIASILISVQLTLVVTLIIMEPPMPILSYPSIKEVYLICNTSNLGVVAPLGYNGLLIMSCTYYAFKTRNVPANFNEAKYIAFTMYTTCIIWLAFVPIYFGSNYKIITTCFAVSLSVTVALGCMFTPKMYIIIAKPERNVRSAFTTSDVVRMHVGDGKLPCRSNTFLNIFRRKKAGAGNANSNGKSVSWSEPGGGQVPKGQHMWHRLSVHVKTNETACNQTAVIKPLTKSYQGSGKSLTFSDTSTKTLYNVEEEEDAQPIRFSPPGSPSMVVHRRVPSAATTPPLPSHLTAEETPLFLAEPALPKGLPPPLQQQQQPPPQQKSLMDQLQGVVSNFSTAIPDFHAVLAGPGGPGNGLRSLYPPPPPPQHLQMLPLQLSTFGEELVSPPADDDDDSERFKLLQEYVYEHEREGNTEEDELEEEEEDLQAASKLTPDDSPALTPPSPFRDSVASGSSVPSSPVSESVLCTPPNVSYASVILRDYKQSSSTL

[20] = Cmax in Sprague-Dawley rat at 30 umol/kg, po; assay type: ADME, organism-based; parameters: dose 30 umol/kg, route oral; settings: in vivo; how it was run: as §3
[21] = Ratio of drug level in brain to plasma in Sprague-Dawley rat at 30 umol/kg, po; assay type: ADME; how it was run: as §4
[22] = First elimination Half life in Sprague-Dawley rat at 10 umol/kg, iv; assay type: ADME, organism-based; settings: in vivo, read-out: beta t1/2 (converted); how it was run: as §1
[23] = target: Metabotropic glutamate receptor 2 (Homo sapiens, UniProt Q14416); assay: Inhibition of human mGluR2
Metabotropic glutamate receptor 2, sequence (Q14416 whole entry): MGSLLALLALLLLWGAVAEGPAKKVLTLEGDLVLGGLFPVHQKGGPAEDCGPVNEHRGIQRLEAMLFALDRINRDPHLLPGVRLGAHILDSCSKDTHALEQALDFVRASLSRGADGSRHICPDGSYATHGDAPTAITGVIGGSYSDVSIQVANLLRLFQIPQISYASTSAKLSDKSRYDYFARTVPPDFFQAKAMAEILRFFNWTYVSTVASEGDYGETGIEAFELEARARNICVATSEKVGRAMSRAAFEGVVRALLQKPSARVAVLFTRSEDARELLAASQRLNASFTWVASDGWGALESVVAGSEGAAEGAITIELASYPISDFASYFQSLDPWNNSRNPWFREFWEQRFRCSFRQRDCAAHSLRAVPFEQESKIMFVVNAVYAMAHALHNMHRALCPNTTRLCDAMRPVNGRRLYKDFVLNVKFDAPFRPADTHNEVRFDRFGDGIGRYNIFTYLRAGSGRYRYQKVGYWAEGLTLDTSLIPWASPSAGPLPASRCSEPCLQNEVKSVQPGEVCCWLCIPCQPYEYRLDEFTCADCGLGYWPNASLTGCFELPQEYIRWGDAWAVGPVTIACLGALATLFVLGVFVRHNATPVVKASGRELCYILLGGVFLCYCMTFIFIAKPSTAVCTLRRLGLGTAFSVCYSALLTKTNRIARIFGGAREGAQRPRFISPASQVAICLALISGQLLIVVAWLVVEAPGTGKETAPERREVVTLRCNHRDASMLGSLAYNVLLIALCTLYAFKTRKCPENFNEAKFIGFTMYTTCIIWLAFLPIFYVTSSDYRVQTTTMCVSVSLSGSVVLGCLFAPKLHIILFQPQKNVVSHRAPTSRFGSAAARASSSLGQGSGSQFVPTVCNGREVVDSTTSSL

[24] = Clearance in Sprague-Dawley rat at 10 umol/kg, iv; assay type: ADME, organism-based; settings: in vivo; how it was run: as §1
Rattus norvegicus [25] = organism: Rattus norvegicus; assay: Anxiolytic-like activity in rat assessed as reduction in electric foot shock-induced fear-potentiation startle; assay type: functional, organism-based
How it was run: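 Rats fear-conditioned by 20 pairings of light (5 s) with footshock (0.5 mA, 0.5 s) on two successive days. On day 3, oral dosing (3–30 mg/kg, n = 10/group). 1 h later, startle to a noise burst measured with and without light, 12 presentations each; FPS taken as the difference. Multifactorial ANOVA with Dunnett post-hoc.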

[26] = AUC in Sprague-Dawley rat at 10 umol/kg, iv; assay type: ADME, organism-based; settings: plasma; how it was run: as §1
[27] = Displacement of radioligand from glutamate binding site of AMPA receptor in rat brain membrane; assay type: cell membranes; how it was run: as §2

IC50 [1]: > 10 µM
SMILES: O=C(c1cnc(Nc2ccc(Cl)cc2)cn1)N1CCCCC1

IC50 [1]: 0.25 µM
SMILES: O=C(c1ccc(Nc2ccc(Cl)cc2)nc1)N1CCCCCC1

IC50 [1]: > 10 µM
SMILES: O=C(NC1CCCCC1)c1ccc(Nc2ccc(Cl)cc2)nc1

IC50 [1]: > 10 µM
SMILES: CC1CCCN(C(=O)c2ccc(Oc3ccc(Cl)cc3)nc2)C1 (configuration not stated)

microsomal CLint [2]: 643 µL/min/mg
solubility [3]: 95 µg/mL (≈ 265 µM)
microsomal CLint [4]: 322 µL/min/mg
SMILES: CC[C@@H]1CCCN(C(=O)c2cnc(Nc3ccc(C)nc3)c(Cl)c2)C1

microsomal CLint [2]: 190 µL/min/mg
IC50 [5]: 0.36 µM
solubility [3]: 56 µg/mL (≈ 156 µM)
IC50 [1]: 0.39 µM
microsomal CLint [4]: 216 µL/min/mg
SMILES: CC[C@H]1CCCCN1C(=O)c1cnc(Nc2ccc(C)nc2)c(Cl)c1

IC50 [1]: 2.3 µM
SMILES: Cc1ccc(Nc2ccc(C(=O)N3CCCCC3)cn2)cc1

IC50 [1]: 5.4 µM
SMILES: O=C(c1ccc(Nc2ccc(Cl)cc2)nc1)N1CCCC1

microsomal CLint [2]: 38 µL/min/mg
microsomal CLint [4]: 60 µL/min/mg
SMILES: Cc1ccc(Nc2ncc(C(=O)N3CCCC(C)C3)cc2Cl)cn1 (racemic)

IC50 [1]: > 10 µM
SMILES: Cc1cccc(Nc2ccc(C(=O)N3CCCCC3)cn2)n1

microsomal CLint [2]: 220 µL/min/mg
IC50 [5]: 0.09 µM
solubility [3]: 122 µg/mL (≈ 340 µM)
IC50 [1]: 0.11 µM
microsomal CLint [4]: 138 µL/min/mg
SMILES: CCC1CCCCN1C(=O)c1cnc(Nc2ccc(C)nc2)c(Cl)c1 (racemic)

IC50 [1]: 0.095 µM
SMILES: CC1CCCN(C(=O)c2cnc(Nc3ccc(Cl)cc3)c(Cl)c2)C1 (configuration not stated)

IC50 [1]: 2.3 µM
SMILES: CC1CCN(C(=O)c2ccc(Nc3ccc(Cl)cc3)nc2)CC1

IC50 [1]: > 10 µM
SMILES: O=C(c1ccc(NC2CCCCC2)nc1)N1CCCCC1

IC50 [1]: 0.31 µM
SMILES: O=C(c1ccc(Nc2ccc(Cl)cc2)nc1)N1CCCCC1

microsomal CLint [2]: 48 µL/min/mg
solubility [3]: 150 µg/mL (≈ 453 µM)
microsomal CLint [4]: 33 µL/min/mg
SMILES: Cc1ccc(Nc2ncc(C(=O)N3CCCCC3)cc2Cl)cn1

microsomal CLint [2]: 637 µL/min/mg
IC50 [5]: 0.005 µM
solubility [3]: < 3 µg/mL
IC50 [1]: 0.136 µM
microsomal CLint [4]: 227 µL/min/mg
SMILES: CCCCC1CCCCN1C(=O)c1cnc(Nc2ccc(C)nc2)c(Cl)c1 (racemic)

microsomal CLint [2]: 73 µL/min/mg
IC50 [5]: 0.43 µM
solubility [3]: 216 µg/mL (≈ 626 µM)
IC50 [1]: 0.24 µM
microsomal CLint [4]: 44 µL/min/mg
SMILES: Cc1ccc(Nc2ncc(C(=O)N3CCCC[C@H]3C)cc2Cl)cn1

microsomal CLint [2]: 885 µL/min/mg
IC50 [5]: 0.016 µM
solubility [3]: < 3 µg/mL
IC50 [1]: 0.09 µM
microsomal CLint [4]: 224 µL/min/mg
SMILES: CCCC1CCCCN1C(=O)c1cnc(Nc2ccc(C)nc2)c(Cl)c1 (racemic)

IC50 [1]: > 10 µM
SMILES: CN(c1ccc(Cl)cc1)c1ccc(C(=O)N2CCCCC2)cn1

IC50 [1]: > 10 µM
SMILES: O=C(c1ccc(Nc2ccc(Cl)c(Cl)c2)nc1)N1CCCCC1

IC50 [1]: 1.6 µM
SMILES: CC1CCCN(C(=O)c2ccc(Nc3ccc(Cl)cc3)cc2)C1 (configuration not stated)

microsomal CLint [2]: 687 µL/min/mg
solubility [3]: < 3 µg/mL
microsomal CLint [4]: 174 µL/min/mg
SMILES: CC[C@H]1CCCN(C(=O)c2cnc(Nc3ccc(C)nc3)c(Cl)c2)C1

Vd [6]: 2 L/kg
MRT [7]: 54 min
IC50 (Glutamate NMDA receptor): > 10 µM
Tmax [9]: 15 min
bioavailability [10]: 54%
IC50 [11]: > 10 µM
microsomal CLint [2]: 87 µL/min/mg
Drug uptake (Brain): 127 pmol/g
Ki [12]: 0.038 µM
half-life [13]: 54 min
IC50 [5]: 0.036 µM
Ki [14]: 0.03 µM
Kp [15]: 1.36
solubility [3]: 58 µg/mL (≈ 162 µM)
IC50 [16]: > 10 µM
AUC [18]: 7.23 µM·h
IC50 [1]: 0.032 µM
IC50 [19]: > 10 µM
Cmax [20]: 1230 nM
Kp [21]: 1.3
half-life [22]: 18 min
IC50 [23]: > 10 µM
clearance [24]: 37.2 mL/min/kg
microsomal CLint [4]: 89 µL/min/mg
AUC [26]: 4.48 µM·h
IC50 [27]: > 10 µM
SMILES: CC[C@@H]1CCCCN1C(=O)c1cnc(Nc2ccc(C)nc2)c(Cl)c1
Activity (Rattus norvegicus [8]): inactive
Activity (Mus musculus): Active
Activity (Rattus norvegicus [17]): Active
Activity (Rattus norvegicus [25]): Dose-dependent effect

microsomal CLint [2]: 68 µL/min/mg
solubility [3]: 499 µg/mL (≈ 1450 µM)
IC50 [1]: 1.4 µM
microsomal CLint [4]: 39 µL/min/mg
SMILES: Cc1ccc(Nc2ncc(C(=O)N3CCCC[C@@H]3C)cc2Cl)cn1

IC50 [1]: 1.8 µM
SMILES: COc1ccc(Nc2ccc(C(=O)N3CCCCC3)cn2)cc1

IC50 [1]: > 10 µM
SMILES: CC1CCCN(C(=O)c2cc(Nc3ccc(Cl)cc3)[nH]n2)C1 (configuration not stated)

IC50 [1]: 0.46 µM
SMILES: CCN(CC)C(=O)c1ccc(Nc2ccc(Cl)cc2)nc1

IC50 [1]: 2.3 µM
SMILES: O=C(c1ccc(Nc2ccc(Cl)cc2)nc1)N1CCCCCCC1

IC50 [1]: 0.72 µM
SMILES: CC1CCCN(C(=O)c2ccc(Nc3ccc(Cl)cc3)nn2)C1 (configuration not stated)

IC50 [1]: 0.43 µM
SMILES: CC1CCCCN1C(=O)c1ccc(Nc2ccc(Cl)cc2)nc1 (racemic)

IC50 [1]: 2.1 µM
SMILES: COc1cc(C(=O)N2CCCCC2)cnc1Nc1ccc(Cl)cc1

IC50 [1]: 0.42 µM
SMILES: Cc1ccc(Nc2ccc(C(=O)N3CCCCC3)cn2)cn1

IC50 [1]: 0.53 µM
SMILES: CC1CCCN(C(=O)c2ccc(Nc3ccc(Cl)cc3)nc2)C1 (racemic)

IC50 [1]: 10 µM
SMILES: O=C(c1ccc(Nc2ccccc2)nc1)N1CCCCC1

IC50 [1]: 10 µM
SMILES: O=C(c1ccc(Nc2ccc(Cl)cn2)nc1)N1CCCCC1

IC50 [1]: 2.3 µM
SMILES: O=C(c1ccc(Nc2ccc(F)cc2)nc1)N1CCCCC1

IC50 [1]: > 10 µM
SMILES: O=C(c1ccc(Nc2ccccc2Cl)nc1)N1CCCCC1

IC50 [1]: > 10 µM
SMILES: O=C(c1ccc(Nc2cccc(Cl)c2)nc1)N1CCCCC1

microsomal CLint [2]: 417 µL/min/mg
solubility [3]: 15 µg/mL (≈ 41.8 µM)
microsomal CLint [4]: 171 µL/min/mg
SMILES: CCC1CCCN(C(=O)c2cnc(Nc3ccc(C)nc3)c(Cl)c2)C1 (racemic)

IC50 [1]: 0.98 µM
SMILES: CC1CCCN(C(=O)c2cnc(Nc3ccc(Cl)cc3)nc2)C1 (configuration not stated)
